Source: ChEMBL document CHEMBL2086318, “Synthesis and in vitro antimycobacterial activity of 2-methoxybenzanilides and their thioxo analogues” (Eur J Med Chem, 2012)
Values after ≈ are worked out from the molar mass of the structure shown.

What was measured:
Mycobacterium kansasii [1] = assay: Antimycobacterial activity against Mycobacterium kansasii My 235/80 after 7 days by micromethod; assay type: functional; conditions: My 235/80, 168 h
Mycobacterium kansasii [2] = assay: Antimycobacterial activity against Mycobacterium kansasii My 235/80 after 14 days by micromethod; assay type: functional; conditions: My 235/80, 336 h
Mycobacterium kansasii [3] = assay: Antimycobacterial activity against Mycobacterium kansasii My 6509/96 clinical isolate after 21 days by micromethod; assay type: functional; conditions: My 6509/96, 504 h
[4] = Selectivity ratio of IC50 for human HepG2 cells to MIC for Mycobacterium tuberculosis My 331/88 after 14 days; assay type: functional
Outline: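 HepG2 cells (passage 12) at 10,000 cells/well in MEM with 10% FBS, 1% glutamine and 1% nonessential amino acids, pre-incubated 24 h at 37 °C, 5% CO2. Compounds in DMSO at eight concentrations in quadruplicate for 24 h. MTS-type reagent added for 1.5 h, absorbance at 490 nm. IC50 from curve fit. SI = IC50 / 14-day MIC against M. tuberculosis 331/88.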

Mycobacterium avium [5] = assay: Antimycobacterial activity against Mycobacterium avium My 330/88 after 21 days by micromethod; assay type: functional; conditions: My 330/88, 504 h
[6] = test system: Mycobacterium tuberculosis; assay: Antimycobacterial activity against Mycobacterium tuberculosis My 331/88 after 14 days by micromethod; assay type: functional; conditions: My 331/88, 336 h
Outline: (§1)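 MIC by micromethod at 37 °C, read after 14 and 21 days. Inocula were M. tuberculosis My 331/88 at 10^-3 dilution and M. avium My 330/88 at 10^-5 dilution. Compounds added in DMSO across 1000, 500, 250, 125, 62.5, 32, 16, 8, 4, 2, 1 and 0.5; isoniazid standard in sterile water. MIC taken as the lowest concentration inhibiting growth.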

Mycobacterium kansasii [7] = assay: Antimycobacterial activity against Mycobacterium kansasii My 235/80 after 21 days by micromethod; assay type: functional; conditions: My 235/80, 504 h
Mycobacterium kansasii [8] = assay: Antimycobacterial activity against Mycobacterium kansasii My 6509/96 clinical isolate after 7 days by micromethod; assay type: functional; conditions: My 6509/96, 168 h
Mycobacterium kansasii [9] = assay: Antimycobacterial activity against Mycobacterium kansasii My 6509/96 clinical isolate after 14 days by micromethod; assay type: functional; conditions: My 6509/96, 336 h
[10] = molecular target: T1, Isocitrate lyase (Mycobacterium tuberculosis) (UniProt P9WKK7); assay: Inhibition of Mycobacterium tuberculosis H37Rv isocitrate lyase expressed in Escherichia coli BL21(DE3) using (+)-potassium Ds-threo-isocitrate as substrate assessed as glyoxylate phenyl hydrazone formation at 100 umol/L by spectrophotometry
T1 sequence (whole entry): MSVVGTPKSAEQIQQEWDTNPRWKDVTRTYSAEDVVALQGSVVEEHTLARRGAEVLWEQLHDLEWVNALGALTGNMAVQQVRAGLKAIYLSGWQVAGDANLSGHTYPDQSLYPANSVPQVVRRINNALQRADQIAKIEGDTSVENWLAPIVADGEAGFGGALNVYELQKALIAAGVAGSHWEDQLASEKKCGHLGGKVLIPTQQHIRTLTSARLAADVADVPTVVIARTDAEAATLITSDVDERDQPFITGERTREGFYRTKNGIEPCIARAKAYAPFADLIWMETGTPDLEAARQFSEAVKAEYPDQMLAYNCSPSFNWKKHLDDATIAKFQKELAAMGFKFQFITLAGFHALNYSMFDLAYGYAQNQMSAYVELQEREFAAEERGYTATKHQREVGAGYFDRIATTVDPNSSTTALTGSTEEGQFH

Mycobacterium avium [11] = assay: Antimycobacterial activity against Mycobacterium avium My 330/88 after 14 days by micromethod; assay type: functional; conditions: My 330/88, 336 h
HepG2 = assay: Cytotoxicity against human HepG2 cells after 24 hrs by CellTiter assay; assay type: cell-based; conditions: HepG2, 24 h
Outline: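 Hep G2 cells (passage 12), 10,000 per well in MEM with 1% glutamine, 10% FBS and 1% nonessential amino acids, preincubated 24 h at 37 °C, 5% CO2. Compounds dissolved in DMSO, tested at eight concentrations in quadruplicate for 24 h at 37 °C. MTS-type reagent added for 1.5 h, absorbance read at 490 nm. IC50 = concentration reducing viability to 50% of control.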

[12] = test system: Mycobacterium tuberculosis; assay: Antimycobacterial activity against Mycobacterium tuberculosis My 331/88 after 21 days by micromethod; assay type: functional; conditions: My 331/88, 504 h; outline: as §1

SMILES	MIC (Mycobacterium kansasii [1]) [µM]	MIC (Mycobacterium kansasii [2]) [µM]	MIC (Mycobacterium kansasii [3]) [µM]	Selectivity ratio [4]	MIC (Mycobacterium avium [5]) [µM]	MIC [6] [µM]	MIC (Mycobacterium kansasii [7]) [µM]	MIC (Mycobacterium kansasii [8]) [µM]	MIC (Mycobacterium kansasii [9]) [µM]	inhibition [10] [%]	MIC (Mycobacterium avium [11]) [µM]	IC50 (HepG2) [µM]	MIC [12] [µM]
COc1cc(Cl)ccc1C(=S)Nc1ccc(Cl)cc1	32 (≈ 9.99 µg/mL)	62.5 (≈ 19.5 µg/mL)	62.5 (≈ 19.5 µg/mL)	0.73	32 (≈ 9.99 µg/mL)	4 (≈ 1.25 µg/mL)	62.5 (≈ 19.5 µg/mL)	16 (≈ 5 µg/mL)	32 (≈ 9.99 µg/mL)	39	32 (≈ 9.99 µg/mL)	2.93	16 (≈ 5 µg/mL)
COc1cc(Cl)ccc1C(=S)Nc1ccc(Cl)c(Cl)c1	16 (≈ 5.55 µg/mL)	32 (≈ 11.1 µg/mL)	32 (≈ 11.1 µg/mL)	3.25	32 (≈ 11.1 µg/mL)	2 (≈ 0.693 µg/mL)	62.5 (≈ 21.7 µg/mL)	16 (≈ 5.55 µg/mL)	32 (≈ 11.1 µg/mL)	17	32 (≈ 11.1 µg/mL)	6.5	8 (≈ 2.77 µg/mL)
COc1cc(Cl)ccc1C(=S)Nc1ccc(Br)cc1	32 (≈ 11.4 µg/mL)	62.5 (≈ 22.3 µg/mL)	62.5 (≈ 22.3 µg/mL)	0.89	62.5 (≈ 22.3 µg/mL)	4 (≈ 1.43 µg/mL)	62.5 (≈ 22.3 µg/mL)	16 (≈ 5.71 µg/mL)	32 (≈ 11.4 µg/mL)	27	16 (≈ 5.71 µg/mL)	3.55	16 (≈ 5.71 µg/mL)
COc1cc(Cl)ccc1C(=S)Nc1cccc(Cl)c1	16 (≈ 5 µg/mL)	32 (≈ 9.99 µg/mL)	32 (≈ 9.99 µg/mL)	2.92	16 (≈ 5 µg/mL)	4 (≈ 1.25 µg/mL)	32 (≈ 9.99 µg/mL)	16 (≈ 5 µg/mL)	32 (≈ 9.99 µg/mL)	20	16 (≈ 5 µg/mL)	11.7	16 (≈ 5 µg/mL)
COc1cc(Cl)ccc1C(=S)Nc1cccc(C(F)(F)F)c1	16 (≈ 5.53 µg/mL)	32 (≈ 11.1 µg/mL)	32 (≈ 11.1 µg/mL)	0.45	32 (≈ 11.1 µg/mL)	4 (≈ 1.38 µg/mL)	32 (≈ 11.1 µg/mL)	16 (≈ 5.53 µg/mL)	32 (≈ 11.1 µg/mL)	23	32 (≈ 11.1 µg/mL)	1.81	8 (≈ 2.77 µg/mL)
